Laboratory results as given in PubChem BioAssay.
Records with an inconclusive call do not appear.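 The calls were made as follows, unless noted: active = RAM network inhibition above 8.4% in each of two replicates, 3 SD over the compound average; inconclusive = above 8.4% inhibition in only one replicate; inactive = 8.4% inhibition or less in each replicate.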

How the values were obtained:
[1] = S. cerevisiae growth inhibition in permissive medium (OD615), pilot counter-assay for S. cerevisiae lifespan shortening project, permissive growth control (AID 705;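 active = growth inhibition above 25% in both replicates, a cutoff set 3 SD above the mean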); conditions: OD615, 24 h, at 10 µM, active compounds read high
Summary of the method: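 System: engineered DeaD yeast; Medium: permissive raffinose/galactose medium; Compound dosing: 10 µM single dose, 0.25% DMSO; Incubation: 4 h cell pre-growth, 24 h exposure at 30 °C; Technique: OD at 615 nm; Evaluation: growth inhibition from lowered OD615 after 24 h.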

[2] = S. cerevisiae growth inhibition in restrictive medium, OD615, pilot screen, restrictive growth control, yeast lifespan reduction project (AID 706;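 active = growth inhibition above a set limit, 3 SD over mean compound inhibition, in both replicates, cut at about 43% in these data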;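 also: modified DeaD lifespan yeast strain shifted to restrictive glucose medium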); conditions: OD615, 48 h, at 10 µM, active compounds read high
Summary of the method: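 Material: modified S. cerevisiae; buffer or medium: CSMM-D glucose medium; doses: one concentration, 10 µM final, 0.25% DMSO; incubation: 48 h compound exposure at 30 °C; detection: optical density at 615 nm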

[3] = doxorubicin toxicity protection in MRP-1 cells – H69AR cells, CellTiter-Glo, duplicate, MRP-1 activator project, pilot screen (AID 807;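 active = viability increase at or above a cutoff of the median across tested compounds plus 3 SD, cut at about 8.5% in these data, passing the limit was not always enough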;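 also: compound pretreatment 18-22 h then 72 h combined with doxorubicin; 0% = doxorubicin alone and 100% = vehicle without doxorubicin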); conditions: H69AR viability with doxorubicin, CellTiter-Glo luminescence; at 10 µM; active compounds read high
[4] = viability of HCT116 without oncogenic beta-catenin – human colon tumor cells, pilot screen (AID 823;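 active = cell viability at or below a set limit in both duplicate runs, the limit being the all-compound median minus 4 SD, cut at about 23% in these data, passing the limit was not always enough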;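 also: 0% = wells killed by 20 µM Hyamine and 100% = untreated DMSO cell wells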); conditions: HCT116 beta-catenin knockout viability, CellTiter-Glo, 60 h; at 10 µM; active compounds read low
[5] = viability of PTEN-null HCT116 cells – cell-based, HCT116 clonal line, CellTiter-Glo, pilot screen (AID 824;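 active = viability at or below 27.92% in each of two runs, the all-compound median minus 4 SD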;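 also: 0% = 20 µM Hyamine control and 100% = vehicle cell control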); conditions: HCT116 PTEN-deleted viability, 60 h, at 10 µM, active compounds read low
[6] = RAM pathway blockade in budding yeast – dse1pr::URA3 reporter, 5-FOA selection, pilot screen (AID 869;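 active = inhibition over a set limit, the all-compound mean plus 3 SD, in both replicate runs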;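 also: 0% = DMSO wells with no growth and 100% = 10 µM 1-NA-PP1 with full growth; RAM network block rescues cells from 5-FOA so hits raise OD615 growth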); conditions: S. cerevisiae dse1pr::URA3 5-FOA growth, OD615, 2 d; at 10 µM; active compounds read high; strain carries analog-sensitive mutant Cbk1 kinase
[7] = RAM signaling pathway blockade in yeast – S. cerevisiae, Pdr1DBD-CYC8 efflux-inhibited sensitized strain, primary screen (AID 1298);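 also: 0% = DMSO untreated cells without growth and 100% = 10 µM 1-NA-PP1 full growth; higher means more yeast growth rescued from 5-FOA killing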; conditions: S. cerevisiae cbk1-as DSE1-URA3 strain, 5-FOA growth OD615, 2 d; at 50 µM; active compounds read high

CC(=O)NCC(=O)NC1(C(=O)NC2CCCC2)CCCCC1
inactive: growth inhibition [1] -1.73% | growth inhibition [2] -24.5% | viability increase [3] -0.35% | viability [4] 97.8% | viability [5] 99.6% | inhibition [6] 4.11% | RAM network inhibition [7] 2.03%

COc1ccc(C(=O)NCCn2ccc3ccccc32)cc1OC
inactive: growth inhibition [1] -9.53% | growth inhibition [2] -16.1% | viability increase [3] -3.48% | viability [4] 99.7% | viability [5] 81.9% | inhibition [6] 1.91% | RAM network inhibition [7] 2.68%

CCN(CC)CCCNC(=O)C1c2ccccc2C(=O)N(C)C1c1ccc(OC)cc1 (stereo not drawn)
inactive: growth inhibition [1] -23% | growth inhibition [2] -20.7% | viability increase [3] 0.37% | viability [4] 96.5% | viability [5] 97.3% | inhibition [6] 3.1% | RAM network inhibition [7] 2.54%

CCOC(=O)c1ccc(NC(=O)C2CCCN(S(=O)(=O)c3cnc[nH]3)C2)cc1 (stereo not drawn)
inactive: growth inhibition [1] 2.33% | growth inhibition [2] 2.53% | viability increase [3] 0.94% | viability [4] 105% | viability [5] 96.7% | inhibition [6] 0.31% | RAM network inhibition [7] 2.17%

O=C(c1ccc(CS(=O)(=O)c2ccccc2)o1)N1CCOCC1
inactive: growth inhibition [1] -12.2% | growth inhibition [2] -15.5% | viability increase [3] -0.71% | viability [4] 105% | viability [5] 95.8% | inhibition [6] 1.19% | RAM network inhibition [7] 3.8%

CCN1CCCC(NC(=O)c2scc3c2CCCC3)C1 (stereo not drawn)
inactive: growth inhibition [1] -8.03% | growth inhibition [2] -5.2% | viability increase [3] -2.12% | viability [4] 96.5% | viability [5] 95.1% | inhibition [6] 0.625% | RAM network inhibition [7] -0.09%

O=S(=O)(NCCN1CCCC1)c1cccc2cccnc12
inactive: growth inhibition [1] -4.34% | growth inhibition [2] 14.2% | viability increase [3] -2.62% | viability [4] 99.8% | viability [5] 92.9% | inhibition [6] 0.34% | RAM network inhibition [7] 5.38%

CCCCCOC(=O)Cn1c(=O)oc2ccccc21
inactive: growth inhibition [1] -7.12% | growth inhibition [2] 4.42% | viability increase [3] -1.13% | viability [4] 90.3% | viability [5] 97.8% | inhibition [6] 0.385% | RAM network inhibition [7] 4.28%

CCCCCn1c(SCc2cccc(C)c2)nc2c1c(=O)[nH]c(=O)n2C
inactive: growth inhibition [1] -12.8% | growth inhibition [2] -18.8% | viability increase [3] -7.54% | viability [4] 70.1% | viability [5] 66.4% | inhibition [6] 1.67% | RAM network inhibition [7] 5.94%

CCOC(=O)CC1C(=O)NCCN1Cc1cccc(C(F)(F)F)c1 (stereo not drawn)
inactive: growth inhibition [1] -4.03% | growth inhibition [2] -3.95% | viability increase [3] -1.61% | viability [4] 97.4% | viability [5] 86% | inhibition [6] 1.66% | RAM network inhibition [7] -0.14%

O=C(Oc1ccccc1)N1CCN(c2ccc(F)cc2)CC1
inactive: growth inhibition [1] -11.1% | growth inhibition [2] -5.32% | viability increase [3] 1.92% | viability [4] 95.8% | viability [5] 85.5% | inhibition [6] 0.665% | RAM network inhibition [7] 5.1%

CC(C)N1C(=O)CCC1C(=O)NCc1ccccc1Cl (stereo not drawn)
inactive: growth inhibition [1] -8.36% | growth inhibition [2] -6.72% | viability increase [3] -2.27% | viability [4] 96% | viability [5] 98.9% | inhibition [6] 1.68% | RAM network inhibition [7] 0.01%

Cc1cc(C)n(-c2nncc(-c3ccccc3)n2)n1
inactive: growth inhibition [1] 14% | growth inhibition [2] 34.6% | viability increase [3] -2.22% | viability [4] 98.9% | viability [5] 95.6% | inhibition [6] 1.86% | RAM network inhibition [7] 0.92%

COc1ccc(NC(=O)C2CCCN(S(=O)(=O)c3cccnc3)C2)c(OC)c1 (stereo not drawn)
inactive: growth inhibition [1] -9.3% | growth inhibition [2] -2.6% | viability increase [3] 1.08% | viability [4] 104% | viability [5] 97.1% | inhibition [6] 1.57% | RAM network inhibition [7] -0.22%

COc1ccc(N2CSC3=C(C#N)C(c4ccc(OC)c(OC)c4)CC(=O)N3C2)c(OC)c1 (stereo not drawn)
inactive: growth inhibition [1] 18.8% | growth inhibition [2] 22.1% | viability increase [3] -4.13% | viability [4] 79.5% | viability [5] 81.7% | inhibition [6] 1.88% | RAM network inhibition [7] 0.93%

Cn1cc(S(=O)(=O)CC(=O)Nc2ccc3c(c2)OCO3)c2ccccc21
inactive: growth inhibition [1] -1.92% | growth inhibition [2] 4.48% | viability increase [3] -2.54% | viability [4] 95.9% | viability [5] 92.1% | inhibition [6] 0.5% | RAM network inhibition [7] 5.14%

Cc1ccc(Cl)cc1NC(=O)Cn1cc2c(n1)CCCC2
inactive: growth inhibition [1] -3.65% | growth inhibition [2] 8.66% | viability increase [3] -2.72% | viability [4] 110% | viability [5] 97% | inhibition [6] -0.18% | RAM network inhibition [7] 0.23%

CCn1ncc(C2=NOC(C(=O)Nc3c(C)nn(Cc4ccc(F)cc4)c3C)C2)c1C (stereo not drawn)
inactive: growth inhibition [1] -7.87% | growth inhibition [2] -11.5% | viability increase [3] 0.42% | viability [4] 93.5% | viability [5] 88.7% | inhibition [6] 1.59% | RAM network inhibition [7] 1.41%

CCOC(=O)/C=C/S(=O)(=O)c1ccc(NC(C)=O)cc1
inactive: growth inhibition [1] -24.4% | growth inhibition [2] -13.2% | viability increase [3] -7.51% | viability [4] 82.4% | viability [5] 93.5% | inhibition [6] 0.03% | RAM network inhibition [7] 5.29%

CCC(C)NC(=O)CNC(=O)Cn1c(C)cc2ccccc2c1=O (stereo not drawn)
inactive: growth inhibition [1] -4.49% | growth inhibition [2] -8.84% | viability increase [3] -2.27% | viability [4] 102% | viability [5] 94.2% | inhibition [6] 0.04% | RAM network inhibition [7] 4.72%

O=C(CSc1ncnc2c1oc1ccccc12)NC1CCCCC1
inactive: growth inhibition [1] -5.42% | growth inhibition [2] 3.17% | viability increase [3] -0.15% | viability [4] 95% | viability [5] 85.3% | inhibition [6] 1.92% | RAM network inhibition [7] 4.21%

CCNC(=O)Cc1ccc(NS(=O)(=O)c2ccc(F)cc2)cc1
inactive: growth inhibition [1] -7.1% | growth inhibition [2] 13.8% | viability increase [3] -2.21% | viability [4] 100% | viability [5] 94.6% | inhibition [6] 0.34% | RAM network inhibition [7] 2.36%

CCOC(=O)c1sc(NC(=O)c2cc(S(=O)(=O)N3CCOCC3)ccc2C)nc1C
inactive: growth inhibition [1] -4.69% | growth inhibition [2] -10.3% | viability increase [3] -2.11% | viability [4] 92.3% | viability [5] 86.6% | inhibition [6] 0.57% | RAM network inhibition [7] 6.77%

COc1ccccc1N1CCN(C(CNS(=O)(=O)c2cccs2)c2cccnc2)CC1 (stereo not drawn)
inactive: growth inhibition [1] -6.17% | growth inhibition [2] -25.5% | viability increase [3] -3.42% | viability [4] 87.8% | viability [5] 79.1% | inhibition [6] 1.8% | RAM network inhibition [7] 5.16%
